The results in this text go back to ChEMBL document CHEMBL1156483, “A directed approach for engineering conditional protein stability using biologically silent small molecules” (J Biol Chem, 2007).

SMILES strings stand for the structures. Active and inactive are the calls of the source. The rule behind the calls is not given here.

As a reminder, the Kd is the free concentration of one partner at which half of the binding sites on the other are occupied at equilibrium, for simple one-to-one binding. A high value points to lower affinity. By EC50 is commonly meant the midpoint of the concentration-response curve.

A short description of test [1]: Displacement of fluorescein-SLF from FKBP12 F36V mutant by fluorescence polarization assay. Background: Fluorescence polarisation rises when a labelled molecule tumbles more slowly, as on binding a larger partner.
Test [2] deals with NIH3T3. The test can be described thus: (§1) Stability of FKBP12 V2A mutant-YFP fusion protein expressed in NIH3T3 cells after 24 hrs by flow cytometry. Format: cell-based. A digest of the protocol: (§2)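 Retrovirally transduced NIH3T3 cells stably expressing V2A-YFP, plated at 1 × 10^5 cells/well and dosed with 3-fold dilutions (10 µM to 1 nM, or 10 µM to 300 nM) for 24 h. Cells trypsinized, resuspended in PBS, YFP read by flow cytometry (10,000 events). Average MFI ±SEM relative to F36V protein; EC50 from dose curve.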
Background: A flow cytometer gives signals particle by particle.

Test [3] has as its system NIH3T3. The test can be described thus: Prevention of proteasome mediated degradation of FKBP12-YFP fusion protein expressed in mouse NIH3T3 cells at 10 uM.
Test [4] deals with NIH3T3. Kind of test: Stability of FKBP12 V2A mutant-N terminus of YFP fusion protein expressed in NIH3T3 cells assessed as mean fluorescence intensity at 1 uM after 24 hrs by flow cytometry relative to FKBP12 F36V mutant. The format is cell-based. A digest of the protocol:
(§3)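 FKBP mutants (all carrying F36V) fused to the N- or C-terminus of YFP and stably transduced into NIH3T3 cells by MMLV retrovirus (clonally mixed populations). Cells split, mock-treated or given 1 µM for 24 h. YFP read by flow cytometry, 10,000 events. MFI normalized to parent F36V-YFP cells given 1 µM; mean of three experiments ±SEM.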

Test [5] concerns NIH3T3. The test can be described thus: Stability of FKBP12 V4A/17V mutant-N terminus of YFP fusion protein expressed in NIH3T3 cells assessed as mean fluorescence intensity at 1 uM after 24 hrs by flow cytometry relative to FKBP12 F36V mutant. The format is cell-based. Summed up: as §3
In test [6] the test system is NIH3T3. Kind of test: Stability of FKBP12 L50A mutant-C terminus of YFP fusion protein expressed in NIH3T3 cells assessed as mean fluorescence intensity at 1 uM after 24 hrs by flow cytometry. Format: cell-based. A digest of the protocol:
as §3

Test [7] concerns NIH3T3. The test can be described thus: Stability of FKBP12 V2A/17V mutant-N terminus of YFP fusion protein expressed in NIH3T3 cells assessed as mean fluorescence intensity at 1 uM after 24 hrs by flow cytometry relative to FKBP12 F36V mutant. Format: cell-based. Summed up:
as §3

Test [8] has as its system NIH3T3. Kind of test: Effect on Npas4 mRNA level in mouse NIH3T3 cells at 10 nM after 24 hrs by microarray analysis relative to control. The format is functional. A digest of the protocol:
(§4)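 NIH3T3 cells, in triplicate, mock-treated or treated with 10 nM, 100 nM or 1 µM for 24 h. Total RNA hybridized to MEEBO oligonucleotide arrays. Differentially expressed genes identified by unpaired two-class SAM against mock-treated samples, FDR ≤27.5%. Fold change reported.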

The test system of test [9] is NIH3T3. Kind of test: Effect on Epb4.1l2 mRNA level in mouse NIH3T3 cells at 1 uM after 24 hrs by microarray analysis relative to control. The format is functional. A digest of the protocol:
as §4

Test [10] concerns NIH3T3. Kind of test: Stability of FKBP12 V4A mutant-N terminus of YFP fusion protein expressed in NIH3T3 cells assessed as mean fluorescence intensity at 1 uM after 24 hrs by flow cytometry relative to FKBP12 F36V mutant. Format: cell-based. Summed up:
as §3

In test [11] the test system is NIH3T3. The test can be described thus: Stability of FKBP12 F36V mutant-C terminus of YFP fusion protein expressed in NIH3T3 cells assessed as mean fluorescence intensity at 1 uM after 24 hrs by flow cytometry. Format: cell-based. A digest of the protocol:
as §3

The subject of test [12] is NIH3T3. Kind of test: Effect on A430110N23 mRNA level in mouse NIH3T3 cells at 10 nM after 24 hrs by microarray analysis relative to control. Format: functional. Summed up:
as §4

In test [13] the test system is NIH3T3. The test can be described thus: Effect on Csnkle mRNA level in mouse NIH3T3 cells at 1 uM after 24 hrs by microarray analysis relative to control. The format is functional. A digest of the protocol:
as §4

Test [14] is described as follows: Displacement of fluorescein-SLF from FKBP12 L50A mutant-GST fusion protein by fluorescence polarization assay.
The subject of test [15] is NIH3T3. The test can be described thus: Stability of FKBP12 L106A mutant-C terminus of YFP fusion protein expressed in NIH3T3 cells assessed as mean fluorescence intensity at 1 uM after 24 hrs by flow cytometry. The format is cell-based. A digest of the protocol:
as §3

Test [16] concerns NIH3T3. Kind of test: Stability of FKBP12 F36V mutant-N terminus of YFP fusion protein expressed in NIH3T3 cells assessed as mean fluorescence intensity at 1 uM after 24 hrs by flow cytometry. The format is cell-based. A digest of the protocol: as §3
Test [17] deals with NIH3T3. Kind of test: Effect on MtCrVgp3 mRNA level in mouse NIH3T3 cells at 10 nM after 24 hrs by microarray analysis relative to control. The format is functional. To be noted: in the assay text read “at 1 uM” for “at 10 nM”. A digest of the protocol: as §4
The test system of test [18] is NIH3T3. Kind of test: Stability of FKBP12 V2A mutant-C terminus of YFP fusion protein expressed in NIH3T3 cells assessed as mean fluorescence intensity at 1 uM after 24 hrs by flow cytometry. Format: cell-based. A digest of the protocol:
as §3

In test [19] the test system is NIH3T3. The test can be described thus: Stability of FKBP12 V2A/V4A mutant-N terminus of YFP fusion protein expressed in NIH3T3 cells assessed as mean fluorescence intensity at 1 uM after 24 hrs by flow cytometry relative to FKBP12 F36V mutant. Format: cell-based. A digest of the protocol:
as §3

The subject of test [20] is NIH3T3. Kind of test: Stability of FKBP12 V2A/V4A/17V mutant-N terminus of YFP fusion protein expressed in NIH3T3 cells assessed as mean fluorescence intensity at 1 uM after 24 hrs by flow cytometry relative to FKBP12 F36V mutant. Format: cell-based. Summed up: as §3
The subject of test [21] is NIH3T3. The test can be described thus: Effect on Ptpn1 mRNA level in mouse NIH3T3 cells at 10 nM after 24 hrs by microarray analysis relative to control. The format is functional. A digest of the protocol: as §4
Test [22] deals with NIH3T3. The test can be described thus: Stability of FKBP12 17V mutant-N terminus of YFP fusion protein expressed in NIH3T3 cells assessed as mean fluorescence intensity at 1 uM after 24 hrs by flow cytometry relative to FKBP12 F36V mutant. The format is cell-based. A digest of the protocol: as §3
A short description of test [23]: Displacement of fluorescein-SLF from FKBP12 V2A mutant-GST fusion protein by fluorescence polarization assay.
In test [24] the test system is NIH3T3. Kind of test: Stability of FKBP12 V2A mutant-firefly luciferase fusion protein expressed in NIH3T3 cells assessed as rescue of luminescence at 1 or 10 uM after 24 hrs by dual luciferase reporter assay. The format is cell-based.
Test [25] deals with NIH3T3. The test can be described thus: Stability of FKBP12 L106A mutant-N terminus of YFP fusion protein expressed in NIH3T3 cells assessed as mean fluorescence intensity at 1 uM after 24 hrs by flow cytometry. Format: cell-based. Summed up:
as §3

The subject of test [26] is NIH3T3. Kind of test: Stability of FKBP12 V2A mutant-N terminus of YFP fusion protein expressed in NIH3T3 cells assessed as mean fluorescence intensity at 1 uM after 24 hrs by flow cytometry. The format is cell-based. Summed up:
as §3

Test [27] has as its system NIH3T3. The test can be described thus: Effect on 4930422M22Rik mRNA level in mouse NIH3T3 cells at 10 nM after 24 hrs by microarray analysis relative to control. The format is functional. A digest of the protocol:
as §4

Test [28] relates to NIH3T3. The test can be described thus: Effect on Tcfe3 mRNA level in mouse NIH3T3 cells at 1 uM after 24 hrs by microarray analysis relative to control. The format is functional. Summed up: as §4
The subject of test [29] is NIH3T3. Kind of test: Effect on Shkbp1 mRNA level in mouse NIH3T3 cells at 10 nM after 24 hrs by microarray analysis relative to control. Format: functional. Summed up:
as §4

Test [30] in a line: as §1. The format is cell-based. Summed up: as §2
Test [31] in a line: Displacement of fluorescein-SLF from FKBP12 F36V mutant-GST fusion protein by fluorescence polarization assay.
The nature of test [32]: Displacement of fluorescein-SLF from FKBP12 L106A mutant-GST fusion protein by fluorescence polarization assay.
For test [33], the system named is NIH3T3. Kind of test: Stability of FKBP12 L50A mutant-N terminus of YFP fusion protein expressed in NIH3T3 cells assessed as mean fluorescence intensity at 1 uM after 24 hrs by flow cytometry. Format: cell-based. A digest of the protocol:
as §3

Turning to `CC[C@H](C(=O)N1CCCC[C@H]1C(=O)O[C@H](CCc1ccc(OC)c(OC)c1)c1cccc(OCC(=O)O)c1)c1cc(OC)c(OC)c(OC)c1`, in test [1], the Kd is 0.4 nM. Further, the result with NIH3T3 [2] was Active.

On to `CC(=O)N[C@@H](CSC(=O)[C@]1([C@@H](O)C(C)C)NC(=O)[C@H](C)[C@@H]1O)C(=O)O`, for which the result with NIH3T3 [3] was Active.

In test [1], `CC[C@H](C(=O)N1CCCC[C@H]1C(=O)O[C@H](CCc1ccc(OC)c(OC)c1)c1cccc(OCC(=O)OCCn2ccnn2)c1)c1cc(OC)c(OC)c(OC)c1` had a Kd of 0.7 nM. Also, in the test on NIH3T3 [2], the outcome was Active.

For the compound `CC[C@H](C(=O)N1CCCC[C@H]1C(=O)O[C@H](CCc1ccc(OC)c(OC)c1)c1cccc(OCCN2CCOCC2)c1)c1cc(OC)c(OC)c(OC)c1`, the result in the test with NIH3T3 [4], with NIH3T3 [5], in the test with NIH3T3 [7], in the test with NIH3T3 [10], in the test on NIH3T3 [19] and with NIH3T3 [20] was Active. Further, the result with NIH3T3 [22] was Active. The outcome in the test with NIH3T3 [6], in the test on NIH3T3 [11], with NIH3T3 [15] and with NIH3T3 [18] was inactive. Further, the Kd in test [1] is 0.4 nM; in test [14] it was 3 nM; in test [23] it was 4 nM; in test [31], 2 nM; in test [32], 2 nM. Also, the “fold change (FC)” value with NIH3T3 [8] was -1.7; in the test with NIH3T3 [9] it was 2.2; with NIH3T3 [12] it was -2.1; in the test on NIH3T3 [13], 2.7; in the test on NIH3T3 [17] it was -11.3; in the test with NIH3T3 [21], -1.7. Besides, the “fold change (FC)” value in the test on NIH3T3 [27] is -2.2; with NIH3T3 [28], 1.9; with NIH3T3 [29] it was -2.3. Besides, the Stability entry in the test with NIH3T3 [16], in the test with NIH3T3 [25], with NIH3T3 [26] and with NIH3T3 [33] was “Stable” each time. In addition, in the test on NIH3T3 [24], the Activity result was “Dose-dependent effect”. The compound further registered an EC50 in [30] of 60 nM.

With `CC[C@H](C(=O)N1CCCC[C@H]1C(=O)O[C@H](CCc1ccc(OC)c(OC)c1)c1cccc(OCC(=O)NCC(C)(C)N)c1)c1cc(OC)c(OC)c(OC)c1`, in test [1], binding was put at a Kd of 0.9 nM. In addition, the outcome in the test with NIH3T3 [2] was Active.
